Test results reported in the EternaBench riboswitch data.

Tested on: MS2 coat protein
Test: apparent Kd, MS2 coat protein; higher = weaker binding; RNA-MaP array; FMN 200 µM where present
How it was run: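 Each design was made on Illumina sequencing-chip clusters by stalled E. coli RNA polymerase and titrated with SNAP-549-labelled MS2 coat protein from 0.7 or 1.5 nM, doubling to 3 µM, in the absence and then the presence of constant ligand. The buffer was 100 mM Tris-HCl pH 7.5, 80 mM KCl, 4 mM MgCl2, BSA, DTT, yeast tRNA and Tween-20. The apparent Kd is the median of filtered per-cluster fits of binding curves, with green signal normalised to red-channel RNA signal and control-cluster median Fmax.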

[1] = designed as: OFF switch for flavin mononucleotide, no ligand
[2] = ligand present: flavin mononucleotide, designed as: OFF switch for flavin mononucleotide
[3] = designed as: ON switch for flavin mononucleotide, no ligand
[4] = ligand present: flavin mononucleotide, designed as: ON switch for flavin mononucleotide

In the case of “CGAUGAGUAGGAUAUGCGUCGGAUGCAUCUGCAUGUCACUUACAUGAGGAUCACCCAUGUAGAAGGGCUCGUUC”, the “apparent Kd” value [1] is reported as 19 nM and the “apparent Kd” value [2] is reported as 26 nM.
For “CGAUUAUUGAUCCAUUUUUACAACAUGAGGAUCACCCAUGUGCAGGAUAUCGUGAUUAUUAUCAACGAGAAGGGCAAAUUCACG”, the “apparent Kd” value [1] was 49 nM and the “apparent Kd” value [2] was 137 nM.
For “CGCAAGUAUACAUGAGGAUCACCCAUGUCAGAUAGGGUAAUCAGAAGGUACAAUUAGAGAUAGAGUAAGGAUAUGAAAUUUGCG”, the “apparent Kd” value [3] was 865 nM and the “apparent Kd” value [4] was 314 nM.
With “CGCACUAUACAUGAGGAUCACCCAUGUUAUUAUGAGAUAGUCAGAAGGCAUUGUUAGUGAUAUUAUGAGGAUAUGAAUAGUGCG” the “apparent Kd” value [3] was 156 nM and the “apparent Kd” value [4] was 89.8 nM.
“CGCAGUACUUAGGUACCACACAUGAGGAUCACCCAUGUAUCACAGGAUAUGCAUGAUAUAUUCAGGCAGAAGGGUGAUCUUACC” was tested, and the “apparent Kd” value [3] was 79.7 nM and the “apparent Kd” value [4] was 318 nM.
For “CGCCAUCCCGGUGGCGUGAGGAUACCAGAAGGGACGAUCUCACAUGAGGAUCACCCAUGUUAUAGUCAGGAUAUGGGUUCAUCA”, the “apparent Kd” value [3] was 88.5 nM and the “apparent Kd” value [4] was 12.3 nM.
For “CGCCUGCGUAGAAUUAGCAGCUGACAGGAUAUGACAUGAGGAUCACCCAUGUGAAAUAAGAAGAGUCAGAAGGGUCACGACGCG”, the “apparent Kd” value [1] was 10.8 nM and the “apparent Kd” value [2] was 8.77 nM.
For “CGCGAAAACAUAGGAUAUUGUUACAUGAGGAUCACCCAUGUCAACCAUGUAGCUCGAAUUGUUGACAAGAAGGAUGAGGUCGCG”, the “apparent Kd” value [3] was 48.3 nM and the “apparent Kd” value [4] was 103 nM.
In the case of “CGCGAACAGGUUAACAUGAGGAUCACCCAUGUGGACUCAUGGUAGGAUAUCGGGAAGGAGGAAACCGAGAAGGGCUGGUGAGCC”, the “apparent Kd” value [3] is reported as 634 nM and the “apparent Kd” value [4] is reported as 443 nM.
For “CGCUAAGAUGGGUCUAAUGGAGCAUAGGAUAUGCUUGUACAUGAGGAUCACCCAUGUAAUAUUGUGCAGAAGGGUGCAUUUGCG”, the “apparent Kd” value [3] was 127 nM and the “apparent Kd” value [4] was 61.7 nM.
“CGCUACUACCAGAAGGACAUGAGGAUCACCCAUGUAGGAUAUGGGUUACAAGUACCAGUGUAGAGAAACUACGCUACAGUAGCG” was tested, and the “apparent Kd” value [3] was 29.8 nM and the “apparent Kd” value [4] was 8.3 nM.
“CGCUACUACCAGAAGGACAUGAGGAUCACCCAUGUAGGAUAUGGGUUACAAGUUCCUGUGUAAAGAAACUACGCUACGUAUGCG” was tested, and the “apparent Kd” value [3] was 715 nM and the “apparent Kd” value [4] was 31.7 nM.
With “CGCUAGGAUGGGUCUAAUGGACCACAGGAUAUGCUUGUACAUGAGGAUCACCCAUGUAAUAUUGUGCAGAAGGGUGGAUUCACG” the “apparent Kd” value [3] was 54.8 nM and the “apparent Kd” value [4] was 8.27 nM.
“CGCUAGGAUGGGUCUAAUGGACCACAGGAUAUGCUUGUACAUGAGGAUCACCCAUGUAAUAUUGUGCAGAAGGGUGGAUUCGCG” was tested, and the “apparent Kd” value [3] was 76 nM and the “apparent Kd” value [4] was 10.9 nM.
With “CGCUAGGAUGGGUCUAAUGGACCUCAGGAUAUGCUUGUACAUGAGGAUCACCCAUGUAAUAUUGUGCAGAAGGGAGGAUCCACG” the “apparent Kd” value [3] was 18.9 nM and the “apparent Kd” value [4] was 6.56 nM.
“CGCUGAGCGGUGAGGAUAUCGUGUUCGAAAGAACGUGAGAAGGCACAUGAGGAUCACCCAUGUGAUCCUCAUCG” was tested, and the “apparent Kd” value [1] was 17.1 nM and the “apparent Kd” value [2] was 28.1 nM.
With “CGCUGGUGACAGCAUCCAUCAAAACAUGAGGAUCACCCAUGUAGAAGGCUGUACGGUUACCGUACAGAGGAUAUACAAUGAUGC” the “apparent Kd” value [1] was 15.1 nM and the “apparent Kd” value [2] was 28.4 nM.
“CGCUGGUGACAGCAUCCAUCAAAACAUGAGGAUCACCCAUGUAGAAGGCUGUACGGUUACCGUACAGAGGAUAUACAAUGAUGG” was tested, and the “apparent Kd” value [1] was 7.56 nM and the “apparent Kd” value [2] was 9.75 nM.
For “CGCUGUCUCGCAGGAUAUGCAUUGGAUUACAAUGCAGAAGGGCGAUUACAUGAGGAUCACCCAUGUGUUGACAGUGAAGAAGAU”, the “apparent Kd” value [3] was 113 nM and the “apparent Kd” value [4] was 25.5 nM.
“CGGAUGUCAGGAUAUACGAACAUGUCGCCAGAUGUCAUGGUACAUGAGGAUCACCCAUGUAGAAGGGAGGUGGU” was tested, and the “apparent Kd” value [1] was 160 nM and the “apparent Kd” value [2] was 331 nM.
In the case of “CGGCCGGGUCGAGGAUAUAAGUCUAGGACAUGAGGAUCACCCAUGUAUGUCUUAGAAGGCGACCCGGCCAGCCUGUUACAGGCA”, the “apparent Kd” value [3] is reported as 31.7 nM and the “apparent Kd” value [4] is reported as 7.21 nM.
“CGGCGCUGUCGAGAGGAUAUGCGGUGACGGACAUGAGGAUCACCCAUGUUAGCGAUAGCGUUACGGUAGAAGGCUCUACAGUCGC” was tested, and the “apparent Kd” value [3] was 76.8 nM and the “apparent Kd” value [4] was 15.4 nM.
With “CGGGCCGUCUACAUGAGGAUCACCCAUGUGACGGAAGUAACACAGGAUAUCCUCUAAUUGUAGACGGAGAAGGGUGGCCCGAAU” the “apparent Kd” value [3] was 28.9 nM and the “apparent Kd” value [4] was 159 nM.
“CGGGCGGGAGGAUAUGCGUGGAUUGUUCUCGUAUGGUGUCUACAUGAGGAUCACCCAUGUAGAAGGCUUGUUUG” was tested, and the “apparent Kd” value [1] was 14.1 nM and the “apparent Kd” value [2] was 16.7 nM.
“CGGUACUGAGGAUAUACAUGAGGAUCACCCAUGUGUUCCAGCUAGCGUACUGGCAUUUGUAGAAGGCGGUGCUG” was tested, and the “apparent Kd” value [1] was 16.8 nM and the “apparent Kd” value [2] was 48 nM.
In the case of “CGUAACUGCAUAGGAUAUUGAUACAUGAGGAUCACCCAUGUUUUUCGGAUUAUAUAUCUACUUAGCAAGAAGGAUGGAGUUACG”, the “apparent Kd” value [3] is reported as 7.09 nM and the “apparent Kd” value [4] is reported as 5.15 nM.
With “CGUAAGAUGCAGAAGGUGUUAGCUAGAGCUACGACAUGAGGAUCACCCAUGUACUAGAAACAGUACAAGGAUAUGCAUCUUACG” the “apparent Kd” value [3] was 17.3 nM and the “apparent Kd” value [4] was 6.56 nM.
